In ChEMBL document CHEMBL1149113 (J Med Chem, 2004):

Columns and labels:
B2 bradykinin receptor [1] = biological target: T1, B2 bradykinin receptor (Cavia porcellus, UniProt O70526); assay: In vitro inhibitory activity towards bradykinin receptor B2 using [3H]BK (0.06 nM) as a radioligand in guinea pig ileum membrane preparation; type: cell membranes
T1 sequence (O70526 whole entry): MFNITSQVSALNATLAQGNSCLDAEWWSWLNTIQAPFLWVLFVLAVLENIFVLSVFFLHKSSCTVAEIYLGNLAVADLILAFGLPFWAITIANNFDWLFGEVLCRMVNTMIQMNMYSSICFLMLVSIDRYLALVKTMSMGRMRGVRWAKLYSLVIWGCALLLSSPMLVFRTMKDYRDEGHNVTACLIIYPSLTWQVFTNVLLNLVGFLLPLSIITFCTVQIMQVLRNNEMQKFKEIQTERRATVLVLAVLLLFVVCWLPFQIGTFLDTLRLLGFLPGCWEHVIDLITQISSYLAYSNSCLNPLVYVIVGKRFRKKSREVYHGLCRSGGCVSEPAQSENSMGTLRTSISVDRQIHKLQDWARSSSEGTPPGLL
Summary of the method: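 Ileal membranes from male Hartley guinea pigs, prepared in TES/1,10-phenanthroline pH 6.8 with 100000 g pellet. Membranes (0.2 mg protein/mL) incubated with [3H]BK and varying compound concentrations 60 min at room temperature in binding buffer with bacitracin, DTT, captopril, BSA. Filter harvest, scintillation counting; nonspecific with 1 μM BK. IC50 as mean of ≥3 determinations.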

B2 bradykinin receptor [2] = biological target: T2, B2 bradykinin receptor (Homo sapiens, UniProt P30411); assay: In vitro inhibitory activity towards human bradykinin receptor B2 expressed in CHO cells using [3H]BK (1.0 nM) as a radioligand; type: cell-based
T2 sequence (P30411 whole entry): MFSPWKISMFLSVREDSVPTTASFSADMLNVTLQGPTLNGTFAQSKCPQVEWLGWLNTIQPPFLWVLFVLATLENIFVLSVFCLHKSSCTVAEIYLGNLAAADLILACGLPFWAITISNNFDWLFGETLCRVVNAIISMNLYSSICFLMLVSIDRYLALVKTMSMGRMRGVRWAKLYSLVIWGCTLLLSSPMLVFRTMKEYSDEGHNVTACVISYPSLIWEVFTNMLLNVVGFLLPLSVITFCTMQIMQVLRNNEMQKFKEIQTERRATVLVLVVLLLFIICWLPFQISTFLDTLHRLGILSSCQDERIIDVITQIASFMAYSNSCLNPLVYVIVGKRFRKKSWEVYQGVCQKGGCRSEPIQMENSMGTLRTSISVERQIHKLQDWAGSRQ
Summary of the method: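 Stably transfected CHO (dhfr-) cells seeded at 3.0 × 10^4 cells/well, cultured 1 day, then incubated with test compounds for 2 h at 4 °C. Binding buffer was HEPES/N-methyl-D-glucamine pH 7.2 with bacitracin, enalaprilat and BSA. Cells solubilized in SDS/NaOH and counted by scintillation; nonspecific binding with 1 μM unlabeled BK. Run three times.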

Cavia porcellus [3] = assay: Compound was evaluated for percentage inhibition against BK-induced bronchoconstriction in anesthetized guinea pig, intravenously at a concentration of 1 mg/kg; type: functional; conditions: route intravenous
Summary of the method: (§1)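 Male Hartley guinea pigs (470-750 g), fasted overnight, pentobarbital 30 mg/kg ip, tracheal and jugular cannulation, ventilated 10 mL/kg at 60 breaths/min; alcuronium 0.5 mg/kg iv, propranolol 10 mg/kg sc. BK 5 μg/kg iv; compound in 5% citric acid iv 25 min later, BK repeated 5 min after drug. Peak insufflation pressure rise (Konzett-Rossler); % inhibition vs vehicle, n=3-4.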

Cavia porcellus [4] = assay: Compound was evaluated for percentage inhibition against BK-induced bronchoconstriction in anesthetized guinea pig, intravenously at a concentration of 10 mg/kg; type: functional; conditions: route intravenous; summary of the method: as §1

SMILES: CNC(=O)c1ccc(/C=C/C(=O)NCC(=O)N(C)c2ccc(Cl)c(COc3cccc4c(N(C)C)cc(C)nc34)c2Cl)cc1
- IC50 (B2 bradykinin receptor [1]): 1.8 nM
- IC50 (B2 bradykinin receptor [2]): 3.2 nM

SMILES: Cc1cc(N(C)C)c2cccc(OCc3c(Cl)ccc(N(C)C(=O)CNC(=O)/C=C/c4ccc(C(=O)N(C)C)cc4)c3Cl)c2n1
- IC50 (B2 bradykinin receptor [1]): 2.9 nM
- IC50 (B2 bradykinin receptor [2]): 2.1 nM

SMILES: CNC(=O)c1ccc(/C=C/C(=O)NCC(=O)N(C)c2ccc(Cl)c(COc3cccc4c(-n5ccnc5)cc(C)nc34)c2Cl)cc1
- IC50 (B2 bradykinin receptor [1]): 3.7 nM
- IC50 (B2 bradykinin receptor [2]): 0.28 nM

SMILES: CNC(=O)c1ccc(/C=C/C(=O)NCC(=O)N(C)c2ccc(Cl)c(COc3cccc4c(-n5cccn5)cc(C)nc34)c2Cl)cc1
- IC50 (B2 bradykinin receptor [1]): 2.7 nM
- IC50 (B2 bradykinin receptor [2]): 0.17 nM

SMILES: Cc1cc(-n2ccnc2)c2cccc(OCc3c(Cl)ccc(-n4cccc4CNC(=O)/C=C/c4ccc(C(=O)N(C)C)cc4)c3Cl)c2n1
- IC50 (B2 bradykinin receptor [1]): 3 nM
- IC50 (B2 bradykinin receptor [2]): 0.26 nM
- inhibition in vivo at 1 mg/kg (Cavia porcellus [3]): 46%

SMILES: CNC(=O)c1ccc(/C=C/C(=O)NCC(=O)N(C)c2ccc(Cl)c(COc3cccc4c(-n5cncn5)cc(C)nc34)c2Cl)cc1
- IC50 (B2 bradykinin receptor [1]): 4.4 nM
- IC50 (B2 bradykinin receptor [2]): 0.23 nM

SMILES: Cc1cc(-n2ccnc2)c2cccc(OCc3c(Cl)ccc(N(C)C(=O)CNC(=O)/C=C/c4ccc(C(=O)N(C)C)cc4)c3Cl)c2n1
- IC50 (B2 bradykinin receptor [1]): 4.3 nM
- IC50 (B2 bradykinin receptor [2]): 0.35 nM

SMILES: Cc1cc(-n2ccnn2)c2cccc(OCc3c(Cl)ccc(N(C)C(=O)CNC(=O)/C=C/c4ccc(C(=O)N(C)C)cc4)c3Cl)c2n1
- IC50 (B2 bradykinin receptor [1]): 9.1 nM
- IC50 (B2 bradykinin receptor [2]): 0.28 nM

SMILES: Cc1cc(-n2ccnc2)c2cccc(OCc3c(Cl)ccc(N(C)C(=O)CNC(=O)Nc4cccc(C(=O)Nc5ccncc5)c4)c3Cl)c2n1
- IC50 (B2 bradykinin receptor [1]): 6.6 nM
- inhibition in vivo at 10 mg/kg (Cavia porcellus [4]): 56.8%
- IC50 (B2 bradykinin receptor [2]): 0.23 nM

SMILES: Cc1cc(-n2ccnc2)c2cccc(OCc3c(Cl)ccc(-n4cccc4CNC(=O)/C=C/c4ccc(C(=O)NCc5ccccn5)cc4)c3Cl)c2n1
- IC50 (B2 bradykinin receptor [1]): 6 nM
- IC50 (B2 bradykinin receptor [2]): 0.43 nM

SMILES: Cc1cc(-n2cccn2)c2cccc(OCc3c(Cl)ccc(N(C)C(=O)CNC(=O)/C=C/c4ccc(C(=O)N(C)C)cc4)c3Cl)c2n1
- IC50 (B2 bradykinin receptor [1]): 3.3 nM
- IC50 (B2 bradykinin receptor [2]): 0.18 nM

SMILES: Cc1cc(-n2ccnc2)c2cccc(OCc3c(Cl)ccc(N(C)C(=O)CNC(=O)/C=C/c4ccc(C(=O)Nc5ccncc5)cc4)c3Cl)c2n1
- IC50 (B2 bradykinin receptor [1]): 17 nM
- IC50 (B2 bradykinin receptor [2]): 0.42 nM

SMILES: CNC(=O)c1ccc(/C=C/C(=O)NCC(=O)N(C)c2ccc(C)c(COc3cccc4c(-c5ccccc5)cc(C)nc34)c2C)cc1
- IC50 (B2 bradykinin receptor [1]): 3.1 nM
- IC50 (B2 bradykinin receptor [2]): 1 nM

SMILES: N=C(N)NCCC[C@@H](N)C(=O)N[C@@H](CCCNC(=N)N)C(=O)N1CCC[C@H]1C(=O)N1C[C@H](O)C[C@H]1C(=O)NCC(=O)N[C@@H](Cc1cccs1)C(=O)N[C@@H](CO)C(=O)N1Cc2ccccc2C[C@@H]1C(=O)N1[C@H](C(=O)N[C@@H](CCCNC(=N)N)C(=O)O)C[C@@H]2CCCC[C@@H]21 [ICATIBANT]
- inhibition in vivo at 1 mg/kg (Cavia porcellus [3]): 63.4%
